In brackets after ≈: the same amount, converted by molar mass.
Key:
[1] = tested on: Staphylococcus aureus; test: Ratio of MBC for methicillin-susceptible Staphylococcus aureus ATCC 6538 to MIC for methicillin-susceptible Staphylococcus aureus ATCC 6538; assay type: functional
Procedure, shortened: (§1)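 MBC taken as lowest concentration giving >99.9% CFU reduction of the initial inoculum; value is MBC divided by MIC for the same strain.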

[2] = tested on: Klebsiella pneumoniae; test: Antimicrobial activity against Klebsiella pneumoniae ATCC 13883 after 18 hrs by broth microdilution method; assay type: functional; details: ATCC 13883, 18 h
[3] = tested on: Bacillus cereus; test: Antimicrobial activity against Bacillus cereus ATCC 10876 after 18 hrs by broth microdilution method; assay type: functional; details: ATCC 10876, 18 h
[4] = tested on: Staphylococcus aureus; test: Antimicrobial activity against Staphylococcus aureus Microbank 14001 after 18 hrs by broth microdilution method; assay type: functional; details: Microbank 14001, 18 h
[5] = tested on: Staphylococcus aureus; test: Ratio of MBC for methicillin-susceptible Staphylococcus aureus ATCC 25923 to MIC for methicillin-susceptible Staphylococcus aureus ATCC 25923; assay type: functional; procedure, shortened: as §1
[6] = tested on: Escherichia coli; test: Antimicrobial activity against Escherichia coli ATCC 25922 after 18 hrs by broth microdilution method; assay type: functional; details: ATCC 25922, 18 h
[7] = tested on: Staphylococcus aureus; test: Antimicrobial activity against methicillin-susceptible Staphylococcus aureus ATCC 25923 after 18 hrs by broth microdilution method; assay type: functional; details: ATCC 25923, 18 h
[8] = tested on: Staphylococcus epidermidis; test: Antimicrobial activity against Staphylococcus epidermidis ATCC 12228 after 18 hrs by broth microdilution method; assay type: functional; details: ATCC 12228, 18 h
[9] = tested on: Proteus mirabilis; test: Antimicrobial activity against Proteus mirabilis ATCC 12453 after 18 hrs by broth microdilution method; assay type: functional; details: ATCC 12453, 18 h
[10] = tested on: Staphylococcus aureus; test: Ratio of MBC for Staphylococcus aureus Microbank 14001 to MIC for Staphylococcus aureus Microbank 14001; assay type: functional; procedure, shortened: as §1
[11] = tested on: Pseudomonas aeruginosa; test: Antimicrobial activity against Pseudomonas aeruginosa ATCC 9027 after 18 hrs by broth microdilution method; assay type: functional; details: ATCC 9027, 18 h
[12] = tested on: Bacillus subtilis; test: Antimicrobial activity against Bacillus subtilis […] after 18 hrs by broth microdilution method; assay type: functional
[13] = tested on: Staphylococcus aureus; test: Antimicrobial activity against methicillin-susceptible Staphylococcus aureus ATCC 6538 after 18 hrs by broth microdilution method; assay type: functional; details: ATCC 6538, 18 h
[14] = tested on: Micrococcus luteus; test: Antimicrobial activity against Micrococcus luteus ATCC 10240 after 18 hrs by broth microdilution method; assay type: functional; details: ATCC 10240, 18 h
[15] = tested on: HEK293; test: Cytotoxicity against HEK293 cells after 72 hrs by MTT assay; assay type: cell-based; details: Homo sapiens, HEK293, 48 h; in the assay text read “48 hrs” for “72 hrs”
Procedure, shortened: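 HEK-293 (ATCC CRL-1573) in MEM with 10% FBS plus penicillin/streptomycin, seeded 3 x 10^5 cells/well, 24 h at 37 °C, 5% CO2. Treated with compounds diluted from 50 mg/mL DMSO stock into medium with 2% FBS for 48 h. Viability by MTT formazan readout; EC50 relative to control cells, mean ± SD of three independent experiments.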

Row | Structure (SMILES) | MIC [2] [µM] | MIC [3] [µM] | MIC [4] [µM] | MIC [6] [µM] | MIC [7] [µM] | MIC [8] [µM] | MIC [9] [µM] | MIC [11] [µM] | MIC [12] [µM] | MIC [13] [µM] | MIC [14] [µM] | Ratio [1] | Ratio [5] | Ratio [10] | EC50 [15] [µM]
1 | O=C(O)c1cn(C2CC2)c2cc(N3CCN(Cn4nc(-c5ccccc5O)n(-c5ccccc5)c4=S)CC3)c(F)cc2c1=O | 0.049 (≈ 0.03 µg/mL) | 0.098 (≈ 0.06 µg/mL) | 0.19 (≈ 0.116 µg/mL) | 0.012 (≈ 0.00735 µg/mL) | 0.8 (≈ 0.49 µg/mL) | 0.098 (≈ 0.06 µg/mL) | 0.024 (≈ 0.0147 µg/mL) | 0.39 (≈ 0.239 µg/mL) | 0.39 (≈ 0.239 µg/mL) | 0.39 (≈ 0.239 µg/mL) | 1.59 (≈ 0.974 µg/mL) | <=4 | <=4 | <=4 | –
2 | COc1ccc(Cn2c(-c3ccc(O)cc3)nn(CN3CCN(c4cc5c(cc4F)c(=O)c(C(=O)O)cn5C4CC4)CC3)c2=S)cc1 | 0.091 (≈ 0.0598 µg/mL) | 0.091 (≈ 0.0598 µg/mL) | 0.75 (≈ 0.493 µg/mL) | 0.046 (≈ 0.0302 µg/mL) | 2.97 (≈ 1.95 µg/mL) | 1.49 (≈ 0.979 µg/mL) | 0.091 (≈ 0.0598 µg/mL) | 0.36 (≈ 0.236 µg/mL) | 0.18 (≈ 0.118 µg/mL) | 0.75 (≈ 0.493 µg/mL) | 5.95 (≈ 3.91 µg/mL) | <=4 | <=4 | <=4 | –
3 | O=C(O)c1cn(C2CC2)c2cc(N3CCN(Cn4nc(-c5ccccc5O)n(-c5ccc(F)cc5)c4=S)CC3)c(F)cc2c1=O | 0.048 (≈ 0.0303 µg/mL) | 0.19 (≈ 0.12 µg/mL) | 0.19 (≈ 0.12 µg/mL) | 0.011 (≈ 0.00694 µg/mL) | 1.55 (≈ 0.978 µg/mL) | 0.38 (≈ 0.24 µg/mL) | 0.024 (≈ 0.0151 µg/mL) | 0.095 (≈ 0.0599 µg/mL) | 0.19 (≈ 0.12 µg/mL) | 0.38 (≈ 0.24 µg/mL) | 3.09 (≈ 1.95 µg/mL) | <=4 | <=4 | <=4 | –
4 | O=C(O)c1cn(C2CC2)c2cc(N3CCN(Cn4nc(-c5ccc(O)cc5)n(Cc5ccccc5)c4=S)CC3)c(F)cc2c1=O | 0.19 (≈ 0.119 µg/mL) | 0.19 (≈ 0.119 µg/mL) | 1.56 (≈ 0.978 µg/mL) | 0.048 (≈ 0.0301 µg/mL) | 3.11 (≈ 1.95 µg/mL) | 0.19 (≈ 0.119 µg/mL) | 0.024 (≈ 0.015 µg/mL) | 0.38 (≈ 0.238 µg/mL) | 0.78 (≈ 0.489 µg/mL) | 1.56 (≈ 0.978 µg/mL) | 6.24 (≈ 3.91 µg/mL) | <=4 | <=4 | <=4 | –
5 | O=C(O)c1cn(C2CC2)c2cc(N3CCN(Cn4nc(-c5ccccc5O)n(Cc5ccccc5)c4=S)CC3)c(F)cc2c1=O | 0.096 (≈ 0.0602 µg/mL) | 0.19 (≈ 0.119 µg/mL) | 0.38 (≈ 0.238 µg/mL) | 0.006 (≈ 0.00376 µg/mL) | 0.38 (≈ 0.238 µg/mL) | 0.38 (≈ 0.238 µg/mL) | 0.024 (≈ 0.015 µg/mL) | 0.096 (≈ 0.0602 µg/mL) | 0.048 (≈ 0.0301 µg/mL) | 0.19 (≈ 0.119 µg/mL) | 1.56 (≈ 0.978 µg/mL) | <=4 | <=4 | <=4 | 69.1

More lines, main results first:

Row | MIC [2] [µM] | MIC [3] [µM] | MIC [4] [µM] | MIC [6] [µM] | MIC [7] [µM] | MIC [8] [µM] | MIC [9] [µM] | MIC [11] [µM] | MIC [12] [µM] | MIC [13] [µM] | MIC [14] [µM] | Structure (SMILES) | Ratio [1] | Ratio [5] | Ratio [10] | EC50 [15] [µM]
6 | 0.048 (≈ 0.0301 µg/mL) | 0.096 (≈ 0.0602 µg/mL) | 0.19 (≈ 0.119 µg/mL) | 0.006 (≈ 0.00376 µg/mL) | 0.38 (≈ 0.238 µg/mL) | 0.096 (≈ 0.0602 µg/mL) | 0.012 (≈ 0.00752 µg/mL) | 0.19 (≈ 0.119 µg/mL) | 0.048 (≈ 0.0301 µg/mL) | 0.19 (≈ 0.119 µg/mL) | 1.56 (≈ 0.978 µg/mL) | O=C(O)c1cn(C2CC2)c2cc(N3CCN(Cn4nc(-c5cccc(O)c5)n(Cc5ccccc5)c4=S)CC3)c(F)cc2c1=O | <=4 | <=4 | <=4 | –
7 | 0.046 (≈ 0.0298 µg/mL) | 0.18 (≈ 0.116 µg/mL) | 0.37 (≈ 0.239 µg/mL) | 0.012 (≈ 0.00777 µg/mL) | 0.76 (≈ 0.492 µg/mL) | 0.093 (≈ 0.0602 µg/mL) | 0.024 (≈ 0.0155 µg/mL) | 0.37 (≈ 0.239 µg/mL) | 0.093 (≈ 0.0602 µg/mL) | 0.37 (≈ 0.239 µg/mL) | 1.51 (≈ 0.977 µg/mL) | O=C(O)c1cn(C2CC2)c2cc(N3CCN(Cn4nc(-c5cccc(O)c5)n(-c5ccc(Cl)cc5)c4=S)CC3)c(F)cc2c1=O | <=4 | <=4 | <=4 | –
8 | 0.047 (≈ 0.0302 µg/mL) | 0.37 (≈ 0.238 µg/mL) | 0.18 (≈ 0.116 µg/mL) | 0.011 (≈ 0.00707 µg/mL) | 0.76 (≈ 0.488 µg/mL) | 0.093 (≈ 0.0598 µg/mL) | 0.047 (≈ 0.0302 µg/mL) | 0.76 (≈ 0.488 µg/mL) | 0.093 (≈ 0.0598 µg/mL) | 0.37 (≈ 0.238 µg/mL) | 1.52 (≈ 0.977 µg/mL) | COc1ccc(-n2c(-c3ccccc3O)nn(CN3CCN(c4cc5c(cc4F)c(=O)c(C(=O)O)cn5C4CC4)CC3)c2=S)cc1 | <=4 | <=4 | <=4 | –

From ChEMBL document CHEMBL3421560, “Search for factors affecting antibacterial activity and toxicity of 1,2,4-triazole-ciprofloxacin hybrids” (Eur J Med Chem, 2015)
